From ChEMBL document CHEMBL1165965, “Synthesis and structure-activity relationships of 1,2,3,4-tetrahydropyrido[2,3-b]pyrazines as potent and selective inhibitors of the anaplastic lymphoma kinase” (Bioorg Med Chem, 2010)

Legend:
[1] = molecular target: Interleukin-1 receptor-associated kinase 1 (Homo sapiens) (UniProt P51617); experiment: Inhibition of IRAK1 at 1 uM
[2] = molecular target: Misshapen-like kinase 1 (Homo sapiens) (UniProt Q8N4C8); experiment: Inhibition of MINK at 1 uM
[3] = molecular target: Myosin light chain kinase 2, skeletal/cardiac muscle (Homo sapiens) (UniProt Q9H1R3); experiment: Inhibition of MYLK2 at 1 uM
Sequence of Myosin light chain kinase 2, skeletal/cardiac muscle (Homo sapiens) (Q9H1R3 whole entry): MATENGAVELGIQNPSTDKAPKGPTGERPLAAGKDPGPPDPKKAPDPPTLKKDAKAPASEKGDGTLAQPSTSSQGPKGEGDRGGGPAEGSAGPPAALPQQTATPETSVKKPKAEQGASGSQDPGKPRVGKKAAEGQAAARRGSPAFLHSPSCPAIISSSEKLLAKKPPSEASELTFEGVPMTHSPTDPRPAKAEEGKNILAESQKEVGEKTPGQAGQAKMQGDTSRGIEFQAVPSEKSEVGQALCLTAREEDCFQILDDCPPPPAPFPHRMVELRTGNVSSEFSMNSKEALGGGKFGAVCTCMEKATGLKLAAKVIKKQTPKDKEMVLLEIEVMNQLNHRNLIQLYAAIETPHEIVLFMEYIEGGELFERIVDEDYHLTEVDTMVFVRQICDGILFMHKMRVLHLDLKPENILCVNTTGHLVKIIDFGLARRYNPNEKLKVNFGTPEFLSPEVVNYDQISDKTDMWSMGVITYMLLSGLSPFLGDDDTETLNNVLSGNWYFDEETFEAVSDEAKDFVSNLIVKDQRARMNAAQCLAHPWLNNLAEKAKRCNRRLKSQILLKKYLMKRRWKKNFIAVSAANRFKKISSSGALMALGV

[4] = molecular target: Protein-tyrosine kinase 2-beta (Homo sapiens) (UniProt Q14289); experiment: Inhibition of PYK2 at 1 uM
Sequence of Protein-tyrosine kinase 2-beta (Homo sapiens) (Q14289 whole entry, looked up): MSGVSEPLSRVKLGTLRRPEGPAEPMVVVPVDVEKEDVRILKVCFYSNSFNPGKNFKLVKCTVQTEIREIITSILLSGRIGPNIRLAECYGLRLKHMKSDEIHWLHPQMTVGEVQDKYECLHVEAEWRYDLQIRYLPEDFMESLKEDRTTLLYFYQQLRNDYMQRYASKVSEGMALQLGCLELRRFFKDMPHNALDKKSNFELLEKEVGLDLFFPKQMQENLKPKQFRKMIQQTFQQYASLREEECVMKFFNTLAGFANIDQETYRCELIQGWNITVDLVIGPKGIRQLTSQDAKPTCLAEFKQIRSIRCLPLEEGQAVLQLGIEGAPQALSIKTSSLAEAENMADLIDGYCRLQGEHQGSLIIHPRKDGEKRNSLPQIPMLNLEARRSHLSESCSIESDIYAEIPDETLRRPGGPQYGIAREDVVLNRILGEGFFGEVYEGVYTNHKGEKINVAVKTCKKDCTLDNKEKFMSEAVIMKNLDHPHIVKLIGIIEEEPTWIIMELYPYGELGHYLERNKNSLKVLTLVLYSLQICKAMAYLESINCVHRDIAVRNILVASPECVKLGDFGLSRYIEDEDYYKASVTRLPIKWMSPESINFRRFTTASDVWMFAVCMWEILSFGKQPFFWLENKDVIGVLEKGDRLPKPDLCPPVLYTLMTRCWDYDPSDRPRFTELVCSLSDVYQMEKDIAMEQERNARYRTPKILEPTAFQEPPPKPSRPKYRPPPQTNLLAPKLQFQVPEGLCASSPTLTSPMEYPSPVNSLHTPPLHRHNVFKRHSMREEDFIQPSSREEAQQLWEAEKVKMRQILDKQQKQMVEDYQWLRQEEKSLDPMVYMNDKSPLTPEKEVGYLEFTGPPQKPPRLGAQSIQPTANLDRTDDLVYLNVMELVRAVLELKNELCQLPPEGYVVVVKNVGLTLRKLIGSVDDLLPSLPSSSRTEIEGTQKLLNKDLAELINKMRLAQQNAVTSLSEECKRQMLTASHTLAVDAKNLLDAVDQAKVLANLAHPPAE
How it was run: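 Single-concentration screen on the Ambit KINOMEscan platform, run against a panel of 250–400 kinases. Per-kinase inhibition was also summarized as S(90), the fraction of kinases inhibited by more than 90%.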

[5] = molecular target: T1, Receptor-interacting serine/threonine-protein kinase 1 (Homo sapiens) (UniProt Q13546); experiment: Inhibition of RIPK1 at 1 uM
T1 sequence (whole entry): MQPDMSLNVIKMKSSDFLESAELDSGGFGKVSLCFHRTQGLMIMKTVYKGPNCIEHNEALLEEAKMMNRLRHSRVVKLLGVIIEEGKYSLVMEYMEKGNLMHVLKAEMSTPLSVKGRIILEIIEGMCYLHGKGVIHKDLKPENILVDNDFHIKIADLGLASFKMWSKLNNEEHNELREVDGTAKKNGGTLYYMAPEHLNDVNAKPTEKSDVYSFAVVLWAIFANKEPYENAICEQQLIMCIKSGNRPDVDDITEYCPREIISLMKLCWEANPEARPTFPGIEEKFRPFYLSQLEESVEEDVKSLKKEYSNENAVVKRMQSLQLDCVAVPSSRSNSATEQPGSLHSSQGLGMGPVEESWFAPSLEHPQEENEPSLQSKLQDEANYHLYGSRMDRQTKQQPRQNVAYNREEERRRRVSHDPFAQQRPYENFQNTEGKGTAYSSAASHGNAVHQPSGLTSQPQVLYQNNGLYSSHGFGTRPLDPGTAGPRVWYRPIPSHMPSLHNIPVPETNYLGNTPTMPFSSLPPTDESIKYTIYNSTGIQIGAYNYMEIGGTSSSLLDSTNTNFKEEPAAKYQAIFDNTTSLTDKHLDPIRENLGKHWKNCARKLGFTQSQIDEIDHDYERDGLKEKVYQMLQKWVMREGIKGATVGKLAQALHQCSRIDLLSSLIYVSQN

[6] = molecular target: T2, Serine/threonine-protein kinase TAO3 (Homo sapiens) (UniProt Q9H2K8); experiment: Inhibition of TAOK3 at 1 uM
T2 sequence (whole entry): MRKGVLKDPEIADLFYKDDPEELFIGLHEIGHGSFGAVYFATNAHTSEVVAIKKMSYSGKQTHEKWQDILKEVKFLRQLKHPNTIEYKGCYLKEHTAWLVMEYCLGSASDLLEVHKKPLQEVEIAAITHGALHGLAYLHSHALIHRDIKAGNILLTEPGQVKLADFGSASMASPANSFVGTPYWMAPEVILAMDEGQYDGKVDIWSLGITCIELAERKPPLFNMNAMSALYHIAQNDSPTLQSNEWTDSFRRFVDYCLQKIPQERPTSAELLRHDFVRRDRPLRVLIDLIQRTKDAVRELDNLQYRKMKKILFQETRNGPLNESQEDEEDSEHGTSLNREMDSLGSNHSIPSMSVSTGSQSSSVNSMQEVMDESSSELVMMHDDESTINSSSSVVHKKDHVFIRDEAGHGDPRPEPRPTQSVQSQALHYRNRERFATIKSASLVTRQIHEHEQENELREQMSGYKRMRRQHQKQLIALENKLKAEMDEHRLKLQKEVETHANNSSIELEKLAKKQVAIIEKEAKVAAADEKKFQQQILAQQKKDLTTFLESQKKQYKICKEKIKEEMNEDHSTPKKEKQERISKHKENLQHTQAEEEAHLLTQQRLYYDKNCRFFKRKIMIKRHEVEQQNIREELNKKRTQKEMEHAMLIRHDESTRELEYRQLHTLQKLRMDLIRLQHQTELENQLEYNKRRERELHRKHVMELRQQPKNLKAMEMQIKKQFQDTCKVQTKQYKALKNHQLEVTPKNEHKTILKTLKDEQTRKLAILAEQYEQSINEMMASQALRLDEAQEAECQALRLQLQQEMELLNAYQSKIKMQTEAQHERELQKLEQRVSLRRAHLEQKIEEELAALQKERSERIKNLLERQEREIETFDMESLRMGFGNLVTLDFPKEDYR

[7] = molecular target: Tyrosine-protein kinase ABL1 (Homo sapiens) (UniProt P00519); experiment: Inhibition of ABL1 at 1 uM
Sequence of Tyrosine-protein kinase ABL1 (Homo sapiens) (P00519 whole entry): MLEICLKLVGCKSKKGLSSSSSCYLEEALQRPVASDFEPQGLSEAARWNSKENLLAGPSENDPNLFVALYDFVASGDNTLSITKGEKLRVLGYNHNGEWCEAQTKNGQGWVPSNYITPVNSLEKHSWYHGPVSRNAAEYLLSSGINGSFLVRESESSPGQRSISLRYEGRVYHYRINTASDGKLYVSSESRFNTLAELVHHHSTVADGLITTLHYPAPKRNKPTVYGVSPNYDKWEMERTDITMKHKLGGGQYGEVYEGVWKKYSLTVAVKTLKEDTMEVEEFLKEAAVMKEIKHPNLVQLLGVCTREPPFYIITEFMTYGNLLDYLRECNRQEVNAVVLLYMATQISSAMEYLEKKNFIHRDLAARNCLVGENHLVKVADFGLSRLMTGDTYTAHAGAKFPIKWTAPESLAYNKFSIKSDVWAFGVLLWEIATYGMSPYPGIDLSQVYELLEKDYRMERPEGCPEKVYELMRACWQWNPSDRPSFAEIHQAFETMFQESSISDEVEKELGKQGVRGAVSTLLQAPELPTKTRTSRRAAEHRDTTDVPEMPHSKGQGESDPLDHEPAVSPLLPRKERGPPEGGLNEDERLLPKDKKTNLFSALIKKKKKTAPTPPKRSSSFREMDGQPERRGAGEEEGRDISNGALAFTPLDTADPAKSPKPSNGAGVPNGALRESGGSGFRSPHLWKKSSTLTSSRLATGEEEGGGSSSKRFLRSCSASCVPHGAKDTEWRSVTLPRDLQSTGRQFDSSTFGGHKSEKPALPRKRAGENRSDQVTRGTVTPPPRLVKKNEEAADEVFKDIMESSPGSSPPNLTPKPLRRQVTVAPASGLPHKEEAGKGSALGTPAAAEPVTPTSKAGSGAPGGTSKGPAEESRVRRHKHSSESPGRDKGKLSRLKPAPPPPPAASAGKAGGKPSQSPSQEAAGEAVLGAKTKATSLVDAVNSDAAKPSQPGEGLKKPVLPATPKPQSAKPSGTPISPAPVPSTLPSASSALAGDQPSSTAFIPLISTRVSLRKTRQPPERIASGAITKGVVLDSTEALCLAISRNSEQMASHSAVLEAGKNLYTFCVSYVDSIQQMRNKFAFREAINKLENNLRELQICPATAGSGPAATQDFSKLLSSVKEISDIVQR
How it was run: (§1)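 Ambit KINOMEscan screen at a single concentration across a 250–400 kinase panel, recorded as percent inhibition. Selectivity was expressed as S(90), the fraction of kinases inhibited >90%.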

[8] = molecular target: T3, Cytoplasmic tyrosine-protein kinase BMX (Homo sapiens) (UniProt P51813); experiment: Inhibition of BMX at 1 uM; how it was run: as §1
T3 sequence (whole entry): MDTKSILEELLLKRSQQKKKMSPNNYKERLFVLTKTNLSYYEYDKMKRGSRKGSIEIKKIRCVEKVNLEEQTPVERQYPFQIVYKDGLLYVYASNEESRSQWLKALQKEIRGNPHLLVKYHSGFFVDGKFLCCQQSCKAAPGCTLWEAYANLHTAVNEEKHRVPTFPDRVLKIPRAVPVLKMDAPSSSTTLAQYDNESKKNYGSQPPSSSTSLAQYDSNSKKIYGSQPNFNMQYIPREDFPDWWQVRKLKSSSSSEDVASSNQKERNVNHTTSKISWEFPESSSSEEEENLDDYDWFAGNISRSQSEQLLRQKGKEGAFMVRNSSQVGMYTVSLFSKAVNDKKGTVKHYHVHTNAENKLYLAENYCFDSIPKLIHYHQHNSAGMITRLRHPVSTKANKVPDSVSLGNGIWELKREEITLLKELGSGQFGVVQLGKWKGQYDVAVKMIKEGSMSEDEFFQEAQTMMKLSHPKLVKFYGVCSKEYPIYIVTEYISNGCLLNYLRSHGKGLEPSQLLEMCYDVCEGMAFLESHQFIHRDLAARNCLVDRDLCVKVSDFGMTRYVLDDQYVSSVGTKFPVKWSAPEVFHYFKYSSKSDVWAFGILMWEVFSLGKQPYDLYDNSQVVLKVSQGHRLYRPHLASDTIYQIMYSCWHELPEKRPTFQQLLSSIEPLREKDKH

[9] = molecular target: Dual specificity protein kinase CLK1 (Homo sapiens) (UniProt P49759); experiment: Inhibition of CLK1 at 1 uM; how it was run: as §1
[10] = molecular target: Tyrosine-protein kinase CSK (Homo sapiens) (UniProt P41240); experiment: Inhibition of CSK at 1 uM
How it was run: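 Single-concentration screen using Ambit Bioscience KINOMEscan technology across a panel of 250–400 kinases. Per-kinase inhibition from this screen was summarized as S(90), the fraction of kinases inhibited by more than 90%.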

[11] = molecular target: Dual specificity tyrosine-phosphorylation-regulated kinase 1A (Homo sapiens) (UniProt Q13627); experiment: Inhibition of DYRK1A at 1 uM
[12] = test system: Epidermal growth factor receptor (Homo sapiens), P00533 [L858R,T790M]; experiment: Inhibition of EGFR L858R, T790M mutant at 1 uM; assay type: protein assay

Sequence of Interleukin-1 receptor-associated kinase 1 (Homo sapiens) (P51617 whole entry, looked up): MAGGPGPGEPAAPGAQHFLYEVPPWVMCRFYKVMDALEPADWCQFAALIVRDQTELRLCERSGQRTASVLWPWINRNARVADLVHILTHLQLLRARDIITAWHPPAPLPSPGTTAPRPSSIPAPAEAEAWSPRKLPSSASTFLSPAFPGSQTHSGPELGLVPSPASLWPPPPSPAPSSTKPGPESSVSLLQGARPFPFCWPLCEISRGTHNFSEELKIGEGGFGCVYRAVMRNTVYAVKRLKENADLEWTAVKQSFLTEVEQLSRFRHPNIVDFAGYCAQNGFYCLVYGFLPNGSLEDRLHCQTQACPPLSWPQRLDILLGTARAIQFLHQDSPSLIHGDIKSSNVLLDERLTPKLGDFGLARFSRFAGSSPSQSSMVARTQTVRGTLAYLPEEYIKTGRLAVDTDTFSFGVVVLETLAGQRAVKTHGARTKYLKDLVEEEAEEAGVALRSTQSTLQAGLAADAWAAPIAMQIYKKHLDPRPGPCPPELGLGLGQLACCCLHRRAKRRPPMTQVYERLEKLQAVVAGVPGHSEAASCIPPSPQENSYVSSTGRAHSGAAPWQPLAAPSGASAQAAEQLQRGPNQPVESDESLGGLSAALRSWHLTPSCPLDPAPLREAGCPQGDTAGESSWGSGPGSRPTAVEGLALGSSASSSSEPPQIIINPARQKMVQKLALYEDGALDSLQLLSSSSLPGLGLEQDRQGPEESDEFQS
Sequence of Misshapen-like kinase 1 (Homo sapiens) (Q8N4C8 whole entry, looked up): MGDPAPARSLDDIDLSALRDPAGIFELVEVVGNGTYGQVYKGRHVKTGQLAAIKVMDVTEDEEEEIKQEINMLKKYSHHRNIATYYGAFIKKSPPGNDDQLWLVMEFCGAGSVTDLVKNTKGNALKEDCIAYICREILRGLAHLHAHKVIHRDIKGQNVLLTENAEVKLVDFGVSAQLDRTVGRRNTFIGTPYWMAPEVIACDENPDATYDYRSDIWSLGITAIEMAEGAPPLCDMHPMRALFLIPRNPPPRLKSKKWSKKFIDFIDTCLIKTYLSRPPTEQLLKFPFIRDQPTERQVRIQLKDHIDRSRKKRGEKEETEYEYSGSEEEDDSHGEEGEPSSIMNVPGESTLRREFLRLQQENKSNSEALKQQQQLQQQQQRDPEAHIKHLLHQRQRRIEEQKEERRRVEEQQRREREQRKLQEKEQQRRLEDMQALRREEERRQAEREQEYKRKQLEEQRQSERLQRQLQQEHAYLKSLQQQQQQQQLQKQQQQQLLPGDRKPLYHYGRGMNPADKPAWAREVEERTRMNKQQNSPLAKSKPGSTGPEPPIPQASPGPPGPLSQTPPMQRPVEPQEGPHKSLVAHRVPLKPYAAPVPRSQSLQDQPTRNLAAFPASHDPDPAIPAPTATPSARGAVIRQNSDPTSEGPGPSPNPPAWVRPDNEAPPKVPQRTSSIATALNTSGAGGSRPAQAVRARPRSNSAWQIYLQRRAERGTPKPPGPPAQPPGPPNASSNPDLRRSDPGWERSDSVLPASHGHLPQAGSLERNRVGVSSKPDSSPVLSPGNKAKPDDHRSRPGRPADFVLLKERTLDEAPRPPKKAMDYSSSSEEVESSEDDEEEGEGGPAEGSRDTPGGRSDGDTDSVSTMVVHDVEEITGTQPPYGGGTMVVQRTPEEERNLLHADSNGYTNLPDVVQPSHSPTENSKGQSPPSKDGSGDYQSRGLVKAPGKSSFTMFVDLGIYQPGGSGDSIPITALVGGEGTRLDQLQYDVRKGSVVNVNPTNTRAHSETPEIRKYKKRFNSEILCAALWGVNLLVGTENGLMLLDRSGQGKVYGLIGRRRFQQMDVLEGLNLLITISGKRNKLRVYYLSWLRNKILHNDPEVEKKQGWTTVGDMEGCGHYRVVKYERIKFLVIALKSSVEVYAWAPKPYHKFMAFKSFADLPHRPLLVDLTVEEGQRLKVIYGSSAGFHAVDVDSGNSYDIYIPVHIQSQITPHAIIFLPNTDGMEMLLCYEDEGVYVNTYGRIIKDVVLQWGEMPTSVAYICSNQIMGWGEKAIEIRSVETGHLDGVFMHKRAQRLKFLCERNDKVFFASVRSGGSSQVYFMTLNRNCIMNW

| Compound | inhibition [1] [%] | inhibition [2] [%] | inhibition [3] [%] | inhibition [4] [%] | inhibition [5] [%] | inhibition [6] [%] | inhibition [7] [%] | inhibition [8] [%] | inhibition [9] [%] | inhibition [10] [%] | inhibition [11] [%] | inhibition [12] [%] |
| --- | --- | --- | --- | --- | --- | --- | --- | --- | --- | --- | --- | --- |
| O=C(c1ccc(-c2cnc3c(c2)N(Cc2cc(Cl)ccc2C(F)(F)F)CCN3)cc1)N1CCC(N2CCCC2)CC1 |  |  | < 50 | 90.8 | < 50 |  | < 50 | < 50 | < 50 | < 50 |  |  |
| COC1CCN(C(=O)c2ccc(-c3cnc4c(c3)N(Cc3cc(Cl)ccc3C(F)(F)F)CCN4)cc2)CC1 |  |  | < 50 | 68 | < 50 |  | < 50 | < 50 | < 50 | < 50 |  |  |
| CN1CCN(c2ccc(-c3cnc4c(c3)N(Cc3cc(F)ccc3F)CCN4)cn2)CC1 | < 50 | < 50 | < 50 | < 50 | < 50 | < 50 | 59 | < 50 | < 50 | < 50 | < 50 | < 50 |
| CN1CCN(c2ccc(-c3cnc4c(c3)N(Cc3c(F)ccc(F)c3Cl)CCN4)cn2)CC1 | < 50 | 96 | < 50 | < 50 | < 50 | < 50 | 84 | < 50 | < 50 | < 50 | < 50 | < 50 |
| CN1CCN(c2ccc(-c3cnc4c(c3)N(Cc3cc(Cl)ccc3Cl)CCN4)cn2)CC1 | < 50 | < 50 | < 50 | < 50 | < 50 | < 50 | < 50 | < 50 | < 50 | < 50 | < 50 | < 50 |

Second part, the molecule after the results:

| inhibition [1] [%] | inhibition [2] [%] | inhibition [3] [%] | inhibition [4] [%] | inhibition [5] [%] | inhibition [6] [%] | inhibition [7] [%] | inhibition [8] [%] | inhibition [9] [%] | inhibition [10] [%] | inhibition [11] [%] | inhibition [12] [%] | Compound |
| --- | --- | --- | --- | --- | --- | --- | --- | --- | --- | --- | --- | --- |
| < 50 | < 50 | < 50 | 71 | < 50 | < 50 | < 50 | < 50 | < 50 | < 50 | < 50 | < 50 | CN1CCN(c2ccc(-c3cnc4c(c3)N(Cc3cc(Cl)ccc3C(F)(F)F)CCN4)cn2)CC1 |
|  |  | < 50 | < 50 | < 50 |  | < 50 | < 50 | < 50 | < 50 |  |  | O=C(O)c1ccc(-c2cnc3c(c2)N(Cc2cc(Cl)ccc2C(F)(F)F)CCN3)cc1 |
| < 50 | < 50 | < 50 | 87 | < 50 | < 50 | < 50 | < 50 | < 50 | < 50 | < 50 | < 50 | FC(F)(F)c1ccc(Cl)cc1CN1CCNc2ncc(-c3ccnc(N4CCNCC4)c3)cc21 |
| < 50 | < 50 | < 50 | 84 | < 50 | < 50 | < 50 | < 50 | < 50 | < 50 | < 50 | < 50 | CC(=O)N1CCN(c2cc(-c3cnc4c(c3)N(Cc3cc(Cl)ccc3C(F)(F)F)CCN4)ccn2)CC1 |
|  |  | < 50 | < 50 | < 50 |  | < 50 | < 50 | < 50 | < 50 |  |  | O=C(c1ccc(-c2cnc3c(c2)N(Cc2cc(Cl)ccc2C(F)(F)F)CCN3)cc1)N1CCCCC1 |
